Only a selection was taken, and hits are over-represented in it overall.
INS promoter act – TRM-6 insulin promoter activation | 130,000 compounds, 0.81% hits | activation, % at 2 µM | AID 1296 | TRM-6 cells (human fetal islet line), insulin promoter eGFP reporter, imaging; plate-scaled: unstimulated 0, stimulated control 100;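 active = activation at 2 µM above a set limit, confirmed on inspection of the cell images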;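 note: share of cells whose green reporter signal exceeds an intensity cutoff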
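test system = TRM-6 insulin promoter–eGFP reporter cells | benchmarks = stimulated versus unstimulated wells as plate controls | read-out basis = percent cells above green-intensity threshold, converted to percent activation versus plate controls | detection = fixed-cell fluorescence microscopy, eGFP plus Hoechst | incubation = tamoxifen pre-incubation 15 h overnight, then compound exposure 48 h at 37 °C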
Starred values were filed as active, the others as inactive.

SMILES	INS promoter act
Cc1cccc(NC(=O)c2cn(-c3ccccc3)nc2-c2ccccc2)c1	10
O=S(=O)(Nc1ccc2c(c1)OCCO2)c1ccc2oc3ccccc3c2c1	347
COc1ccc(OC)c(/C=N/NC(=O)CCCC(=O)Nc2cccc(Br)c2)c1	7
COc1ccccc1Nc1nnc(C)c(=O)[nH]1	-7
Cn1cccc1/C=N/NC(=O)c1ccn[nH]1	-75
CCn1c(C)nc2cc(C(=O)N/N=C/c3ccc(OC)c(O)c3)ccc21	-4
CC1CCN(C(=O)CSc2nncn2C)CC1	3
Cc1ccc(NS(=O)(=O)c2cccc(C(=O)Nc3cc(C)on3)c2)cc1	369*
Clc1ccc(CNCCC2=CCCCC2)cc1	0
Cn1cccc1C(=O)OCC(=O)c1cc2ccccc2o1	185*
Cc1cc(NS(=O)(=O)c2ccc(NC(=O)NC(C)(C(F)(F)F)C(F)(F)F)cc2)no1	-4
COc1ccc(N2CCN(C(=O)CCCn3c(=O)[nH]c4cc(Cl)ccc4c3=O)CC2)cc1	-74
O=C1CCCC(O)=C1C=NCc1ccccc1	-6
O=C(c1ccco1)N1N=C2CCCCCC2C1(O)C(F)(F)F (stereo unspecified)	-7
C[N+]1(CCC(=O)c2ccccc2)CCCCC1	-64
COc1ccc(C2NC(=O)NC(C)=C2C(C)=O)cc1 (stereo unspecified)	129
COc1ccc(N(C(=O)c2ccco2)S(=O)(=O)c2cccs2)cc1	165
CCCOc1ccc2c3c(c(=O)oc2c1OCCC)CCCC3	0
Cc1ccc(-n2c(SCC(=O)N3CCOCC3)nnc2-c2cccnc2)cc1	3
CCOC(=O)c1c(NC(=O)c2ccc(N3C(=O)C4C5C=CC(C5)C4C3=O)cc2)sc2c1CCCC2 (stereo unspecified)	0
CCOc1ccc(-c2cc(C(=O)N3CCN(c4ccccn4)CC3)c3ccccc3n2)cc1	740*
CC1CC(C)CN(S(=O)(=O)c2ccc(NC(=O)C3COc4ccccc4O3)cc2)C1 (stereo unspecified)	925*
COc1cc(OC)cc(C(=O)N[C@H](C(=O)OCC(=O)Nc2ccc(C)cc2C)C(C)C)c1	8
Cc1[nH]c2ccccc2c1C(=O)COC(=O)Cn1c(C(F)(F)F)nc2ccccc21	-7
Cc1ccc(-c2nnc(Sc3nc4ccccc4o3)c3ccccc23)cc1	590*
SMILES	INS promoter act
O=C(NNc1cccc(Cl)n1)c1ccc(Cl)cc1Cl	9
CN(C)c1ccc(C(=S)N2CCOCC2)cc1	150*
COc1ccc(C(=O)NNC2=NCCCCC2)cc1	0
C=CCn1c(CCCNC(=O)c2ccccc2OC)nc2ccccc21	0
CCOC(=O)CNC(=O)C(Cc1ccccc1)NS(=O)(=O)c1cccs1 (stereo unspecified)	106
CCc1nc(C)cn1S(=O)(=O)c1cc(C)c(OC)c(C)c1C	-9
O=C(Nn1cnnc1)c1cccc(S(=O)(=O)N2CCOCC2)c1	7
CCOc1ccc(C(=O)NC(=S)Nc2ccccc2N2CCOCC2)cc1Br	-8
COc1ccccc1NC(=O)C1=C(C)NC2=C(C(=O)CC(c3ccc(OC)c(OC)c3)C2)C1c1coc2ccccc2c1=O (stereo unspecified)	0
CCOC(=O)C(C)Sc1ncnc2nc[nH]c12 (stereo unspecified)	513*
CC(=O)Nc1cccc(NC(=O)CSc2nnnn2C(C)C)c1	3
N#Cc1c(N)nc2c(c1-c1ccncc1)CCCCCC2	450*
CCn1ncc(Br)c1C(=O)Nc1ccc(F)c([N+](=O)[O-])c1	238
CC(c1ccccc1)N1CCc2[nH]c(=S)[nH]c(=O)c2C1 (stereo unspecified)	-91
Cc1cc(-c2ccccc2)nc(Cl)c1C#N	0
CCCNC(=O)Cn1c(=O)/c(=C\c2ccc(-c3ccc([N+](=O)[O-])cc3)o2)s/c1=C\C(=O)C(C)(C)C	270*
O=C(NCc1ccco1)C1CCCN1S(=O)(=O)c1ccc2ccccc2c1 (stereo unspecified)	-6
CC(NC(=O)OCc1ccccc1)C(=O)NCC(=O)NC(Cc1ccc(OC(C)(C)C)cc1)C(=O)OC(C)(C)C (stereo unspecified)	7
COC(=O)CN1C(=O)S/C(=C/c2ccc(N3CCCCC3)o2)C1=O	184*
O=C(Nc1cccc2ccccc12)N1CCOCC1	3
CC(Oc1cc(Cl)ccc1Cl)C(=O)N/N=C\c1ccnn1C (stereo unspecified)	7
CCN(C(=O)CCc1nc(-c2ccccc2F)no1)c1cc(OC)ccc1OC	-8
CCOC(=O)CSc1nc2ccccc2c(=O)n1CCN1CCOCC1	5
Nc1ccc(OCc2ccco2)cc1	7
O=C(COc1ccc([N+](=O)[O-])cc1)Nc1ccncc1	-6
Cc1cccc2cc(CN(Cc3ccco3)C(=O)c3cccs3)c(=O)[nH]c12	-3
